In ChEMBL document CHEMBL1136726, “Synthesis and characterization of iodine-123 labeled 2beta-carbomethoxy-3beta-(4'-((Z)-2-iodoethenyl)phenyl)nortropane. A ligand for in vivo imaging of serotonin transporters by single-photon-emission tomography” (J Med Chem, 2003):

Columns and labels:
Rattus norvegicus [1] = assay: Distribution of radioactivity in rat brain region prefrontal cortex 60 min after intravenous administration of iodine labeled compound in presence of RTI-113 blocker in study 1; assay type: ADME, organism-based; details: in vivo, 1 h
Method in brief: (§1)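 Male Sprague–Dawley rats (250–300 g), ketamine-anesthetized. Blocker (2 mg/kg) or none was given iv 15 min before tail-vein radioligand (10 µCi in 0.2 mL 10% EtOH/saline). Rats were killed at 60 min with im pentobarbital. Brain regions were dissected, weighed and gamma-counted. % dose/g was taken from decay-corrected, background-subtracted counts versus the injected dose.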

Rattus norvegicus [2] = assay: Distribution of radioactivity in rat brain striatum 60 min after intravenous administration of iodine labeled compound; assay type: ADME, organism-based; details: in vivo, 1 h
Method in brief: (§2)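 Male Sprague–Dawley rats (225–300 g) under ketamine anaesthesia were given [123I]ZIENT (10 μCi) in 0.2 mL 10% EtOH/0.9% NaCl into the tail vein, with a saline flush. Hypothalamus, prefrontal cortex, striatum, pons and cerebellum were dissected and gamma-counted. % injected dose/g came from decay-corrected counts against the diluted injected dose, and region/cerebellum ratios were taken from these. Mean ± SE, n=4–5.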

Rattus norvegicus [3] = assay: Distribution of radioactivity in rat brain region striatum 60 min after intravenous administration of iodine labeled compound in presence of reboxetine blocker in study 2; assay type: ADME, organism-based; details: in vivo, 1 h
Method in brief: (§3)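 Male Sprague–Dawley rats (250–300 g), ketamine-anaesthetised, received [123I]ZIENT (10 μCi) in 0.2 mL 10% ethanol/0.9% NaCl via the tail vein. […] Rats were killed at 60 min with pentobarbital, brain regions dissected and gamma-counted. Values are % dose/g from decay-corrected, background-subtracted counts against the diluted injected dose.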

Rattus norvegicus [4] = assay: Distribution of radioactivity in rat brain region pons 60 min after intravenous administration of iodine labeled compound in absence of blocker in study 1; assay type: ADME, organism-based; details: in vivo, 1 h; method in brief: as §1
Rattus norvegicus [5] = assay: Ratio of distribution of radioactivity in rat brain striatum and cerebellum 5 min after intravenous administration of iodine labeled compound; assay type: ADME, organism-based; details: in vivo
Method in brief: (§4)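 Male Sprague–Dawley rats (225–300 g), ketamine anesthesia, injected via tail vein with [123I]ZIENT (10 μCi in 0.2 mL 10% EtOH/0.9% NaCl, 0.4 mL saline flush). Killed at 5, 30, 60 or 120 min. Striatum and cerebellum dissected, weighed, γ-counted. Decay-corrected %injected dose/g taken against diluted injectate. Ratio is striatum over cerebellum. Four or five rats per time point, mean ± standard error.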

Rattus norvegicus [6] = assay: Distribution of radioactivity in rat brain prefrontal cortex 30 min after intravenous administration of iodine labeled compound; assay type: ADME, organism-based; details: in vivo, 0.5 h
Method in brief: (§5)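 Male Sprague–Dawley rats (225–300 g) under ketamine received 10 µCi radioligand iv (tail vein) in 10% EtOH/saline. Hypothalamus, prefrontal cortex, striatum, pons and cerebellum were dissected, weighed and gamma-counted. % injected dose/g was taken from decay-corrected counts versus diluted dose. Mean ± SE and range, n=5 (5, 30 min) or 4 (60, 120 min).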

Rattus norvegicus [7] = assay: Ratio of distribution of radioactivity in rat brain region prefrontal cortex and cerebellum 60 min after intravenous administration of iodine labeled compound in absence of blocker in study 2; assay type: ADME, organism-based; details: in vivo, 1 h
Rattus norvegicus [8] = assay: Distribution of radioactivity in rat muscle tissue 30 min after intravenous administration of iodine labeled compound; assay type: ADME, organism-based; details: in vivo, 0.5 h
Method in brief: (§6)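 Tail-vein injection of [123I]ZIENT (10 μCi in 0.2 mL 10% EtOH/0.9% NaCl, then 0.4 mL saline flush) into ketamine-anaesthetised male Sprague–Dawley rats (225–300 g). Animals were killed by cardiac excision at set times. Organs were excised, rinsed, blotted, weighed and gamma-counted. % dose/g was calculated against diluted aliquots of injectate. Mean ± SE, n=4–5.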

Rattus norvegicus [9] = assay: Distribution of radioactivity in rat heart 120 min after intravenous administration of iodine labeled compound; assay type: ADME, organism-based; details: in vivo, 2 h; method in brief: as §6
Rattus norvegicus [10] = assay: Ratio of distribution of radioactivity in rat brain region prefrontal cortex and cerebellum 60 min after intravenous administration of iodine labeled compound in presence of RTI-113 blocker in study 1; assay type: ADME, organism-based; details: in vivo, 1 h
Rattus norvegicus [11] = assay: Distribution of radioactivity in rat testis 5 min after intravenous administration of iodine labeled compound; assay type: ADME, organism-based; details: in vivo; method in brief: as §6
Rattus norvegicus [12] = assay: Distribution of radioactivity in rat brain hypothalamus 60 min after intravenous administration of iodine labeled compound; assay type: ADME, organism-based; details: in vivo, 1 h; method in brief: as §5
Rattus norvegicus [13] = assay: Distribution of radioactivity in rat brain 30 min after intravenous administration of iodine labeled compound; assay type: ADME, organism-based; details: in vivo, 0.5 h
Rattus norvegicus [14] = assay: Ratio of distribution of radioactivity in rat brain region pons and cerebellum 60 min after intravenous administration of iodine labeled compound in presence of RTI-113 blocker in study 1; assay type: ADME, organism-based; details: in vivo, 1 h
Rattus norvegicus [15] = assay: Ratio of distribution of radioactivity in rat brain region pons and cerebellum 60 min after intravenous administration of iodine labeled compound in presence of reboxetine blocker in study 2; assay type: ADME, organism-based; details: in vivo, 1 h
Rattus norvegicus [16] = assay: Ratio of distribution of radioactivity in rat brain striatum and cerebellum 30 min after intravenous administration of iodine labeled compound; assay type: ADME, organism-based; details: in vivo, 0.5 h; method in brief: as §4
Rattus norvegicus [17] = assay: Distribution of radioactivity in rat brain region frontal cortex 60 min after intravenous administration of iodine labeled compound in absence of blocker in study 2; assay type: ADME, organism-based; details: in vivo, 1 h; method in brief: as §1
Rattus norvegicus [18] = assay: Distribution of radioactivity in rat lung 5 min after intravenous administration of iodine labeled compound; assay type: ADME, organism-based; details: in vivo; method in brief: as §6
Rattus norvegicus [19] = assay: Distribution of radioactivity in rat brain region striatum 60 min after intravenous administration of iodine labeled compound in absence of blocker in study 2; assay type: ADME, organism-based; details: in vivo, 1 h; method in brief: as §3
Rattus norvegicus [20] = assay: Distribution of radioactivity in rat testis 30 min after intravenous administration of iodine labeled compound; assay type: ADME, organism-based; details: in vivo, 0.5 h; method in brief: as §6
Rattus norvegicus [21] = assay: Distribution of radioactivity in rat brain cerebellum 5 min after intravenous administration of iodine labeled compound; assay type: ADME, organism-based; details: in vivo; method in brief: as §5
Rattus norvegicus [22] = assay: Distribution of radioactivity in rat brain region frontal cortex 60 min after intravenous administration of iodine labeled compound in absence of blocker in study 1; assay type: ADME, organism-based; details: in vivo, 1 h; method in brief: as §1
Rattus norvegicus [23] = assay: Distribution of radioactivity in rat brain region striatum 60 min after intravenous administration of iodine labeled compound in presence of RTI-113 blocker in study 1; assay type: ADME, organism-based; details: in vivo, 1 h; method in brief: as §3
Rattus norvegicus [24] = assay: Ratio of distribution of radioactivity in rat brain hypothalamus and cerebellum 5 min after intravenous administration of iodine labeled compound; assay type: ADME, organism-based; details: in vivo; method in brief: as §2
Rattus norvegicus [25] = assay: Distribution of radioactivity in rat spleen 30 min after intravenous administration of iodine labeled compound; assay type: ADME, organism-based; details: in vivo, 0.5 h; method in brief: as §6
Rattus norvegicus [26] = assay: Distribution of radioactivity in rat brain region hypothalamus 60 min after intravenous administration of iodine labeled compound in presence of reboxetine blocker in study 2; assay type: ADME, organism-based; details: in vivo, 1 h; method in brief: as §1
Rattus norvegicus [27] = assay: Distribution of radioactivity in rat thyroid 30 min after intravenous administration of iodine labeled compound; assay type: ADME, organism-based, Thyroid gland; details: in vivo, 0.5 h; method in brief: as §6
Rattus norvegicus [28] = assay: Ratio of distribution of radioactivity in rat brain region striatum and cerebellum 60 min after intravenous administration of iodine labeled compound in presence of fluvoxamine blocker in study 1; assay type: ADME, organism-based; details: in vivo, 1 h
Rattus norvegicus [29] = assay: Distribution of radioactivity in rat brain region striatum 60 min after intravenous administration of iodine labeled compound in presence of fluvoxamine blocker in study 1; assay type: ADME, organism-based; details: in vivo, 1 h; method in brief: as §3
Rattus norvegicus [30] = assay: Ratio of distribution of radioactivity in rat brain region prefrontal cortex and cerebellum 60 min after intravenous administration of iodine labeled compound in presence of reboxetine blocker in study 2; assay type: ADME, organism-based; details: in vivo, 1 h
Rattus norvegicus [31] = assay: Distribution of radioactivity in rat muscle tissue 5 min after intravenous administration of iodine labeled compound; assay type: ADME, organism-based; details: in vivo; method in brief: as §6
Rattus norvegicus [32] = assay: Distribution of radioactivity in rat brain region prefrontal cortex 60 min after intravenous administration of iodine labeled compound in absence of blocker in study 1; assay type: ADME, organism-based; details: in vivo, 1 h; method in brief: as §1
Rattus norvegicus [33] = assay: Distribution of radioactivity in rat brain prefrontal cortex 5 min after intravenous administration of iodine labeled compound; assay type: ADME, organism-based; details: in vivo; method in brief: as §5

In the case of COC(=O)[C@@H]1C2CCC(C[C@@H]1c1ccc(/C=C\I)cc1)N2 (stereo partly drawn), the “Distribution (dose/g)” value (Rattus norvegicus [1]) is reported as 0.78%, the “Distribution (dose/g)” value (Rattus norvegicus [2]) is reported as 0.68% and the “Distribution (dose/g)” value (Rattus norvegicus [3]) is reported as 0.66%. For the same molecule, the “Distribution (dose/g)” value (Rattus norvegicus [4]) was 0.62%, the “Distribution (dose/g)” value (Rattus norvegicus [5]) was 1.21% and the “Distribution (dose/g)” value (Rattus norvegicus [6]) was 0.82%. For the same molecule, the “Distribution (dose/g)” value (Rattus norvegicus [7]) was 3.89%, the “Distribution (dose/g)” value (Rattus norvegicus [8]) was 0.23% and the “Distribution (dose/g)” value (Rattus norvegicus [9]) was 0.22%. For the same molecule, the “Distribution (dose/g)” value (Rattus norvegicus [10]) was 3.12%, the “Distribution (dose/g)” value (Rattus norvegicus [11]) was 0.21% and the “Distribution (dose/g)” value (Rattus norvegicus [12]) was 0.77%. The “Distribution (dose/g)” value (Rattus norvegicus [13]) was 0.74%, the “Distribution (dose/g)” value (Rattus norvegicus [14]) was 2.24% and the “Distribution (dose/g)” value (Rattus norvegicus [15]) was 2.35%. The “Distribution (dose/g)” value (Rattus norvegicus [16]) was 2.25%, the “Distribution (dose/g)” value (Rattus norvegicus [17]) was 0.59% and the “Distribution (dose/g)” value (Rattus norvegicus [18]) was 4.96%. For the same molecule, the “Distribution (dose/g)” value (Rattus norvegicus [19]) was 0.63%, the “Distribution (dose/g)” value (Rattus norvegicus [20]) was 0.34% and the “Distribution (dose/g)” value (Rattus norvegicus [21]) was 0.53%. The “Distribution (dose/g)” value (Rattus norvegicus [22]) was 0.75%, the “Distribution (dose/g)” value (Rattus norvegicus [23]) was 0.64% and the “Distribution (dose/g)” value (Rattus norvegicus [24]) was 1.09%. For the same molecule, the “Distribution (dose/g)” value (Rattus norvegicus [25]) was 0.81%, the “Distribution (dose/g)” value (Rattus norvegicus [26]) was 0.65% and the “Distribution (dose/g)” value (Rattus norvegicus [27]) was 0.49%. For the same molecule, the “Distribution (dose/g)” value (Rattus norvegicus [28]) was 1.76%, the “Distribution (dose/g)” value (Rattus norvegicus [29]) was 0.3% and the “Distribution (dose/g)” value (Rattus norvegicus [30]) was 3.07%. For the same molecule, the “Distribution (dose/g)” value (Rattus norvegicus [31]) was 0.23%, the “Distribution (dose/g)” value (Rattus norvegicus [32]) was 0.93% and the “Distribution (dose/g)” value (Rattus norvegicus [33]) was 0.77%.
